Data on one compound can be found in ChEMBL document CHEMBL1145100, “Structure-activity relationship of imidazo[1,2-a]pyridines as ligands for detecting beta-amyloid plaques in the brain” (J Med Chem, 2003).

In the test the target is Amyloid-beta precursor protein (Homo sapiens, UniProt P05067). Nature of the test: Inhibition constant against [125I]-7 (TZDM) binding to Amyloid beta 1-40 aggregates. Summed up: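 Abeta40 peptide aggregated at 0.5 mg/mL in pH 7.4 buffer (10 mM sodium phosphate, 1 mM EDTA), 37 °C for 36-42 h with shaking. Competition in 1 mL of 40% EtOH: fibrils 10-50 nM final, radiotracer 0.05 nM, inhibitors 10^-5 to 10^-10 M. Nonspecific binding with 2 µM thioflavin-T. Incubated 3 h at room temperature, then GF/B filtration with 10% ethanol washes and gamma counting. Ki from nonlinear regression.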
Amyloid-beta precursor protein, sequence (P05067 whole entry): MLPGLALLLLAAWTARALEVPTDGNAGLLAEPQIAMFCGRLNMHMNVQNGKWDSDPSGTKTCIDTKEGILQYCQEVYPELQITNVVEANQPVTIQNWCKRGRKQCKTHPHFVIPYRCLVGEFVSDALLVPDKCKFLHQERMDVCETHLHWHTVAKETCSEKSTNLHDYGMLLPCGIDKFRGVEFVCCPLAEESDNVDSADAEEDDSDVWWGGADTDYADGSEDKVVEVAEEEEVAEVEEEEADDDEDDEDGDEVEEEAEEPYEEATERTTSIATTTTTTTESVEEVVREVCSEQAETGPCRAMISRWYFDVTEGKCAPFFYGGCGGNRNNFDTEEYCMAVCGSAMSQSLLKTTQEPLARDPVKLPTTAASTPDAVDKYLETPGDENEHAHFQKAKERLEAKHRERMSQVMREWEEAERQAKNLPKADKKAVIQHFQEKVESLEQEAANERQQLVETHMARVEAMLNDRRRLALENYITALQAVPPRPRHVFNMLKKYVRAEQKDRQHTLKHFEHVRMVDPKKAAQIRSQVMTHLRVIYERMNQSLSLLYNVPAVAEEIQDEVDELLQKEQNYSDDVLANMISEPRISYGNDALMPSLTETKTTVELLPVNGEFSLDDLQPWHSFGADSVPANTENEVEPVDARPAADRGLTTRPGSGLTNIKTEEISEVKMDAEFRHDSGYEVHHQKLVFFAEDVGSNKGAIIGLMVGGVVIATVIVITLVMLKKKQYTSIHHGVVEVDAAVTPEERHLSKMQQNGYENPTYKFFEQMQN

Usually Ki stands for a dissociation constant, usually derived from enzyme kinetics or from competition with a known ligand. Higher therefore signals a looser hold on the target.

SMILES strings stand for the structures.

As for `CN(C)c1ccc(-c2cn3ccccc3n2)cc1`, the Ki is over 2000 nM.
